In ChEMBL document CHEMBL1795344, “Design, synthesis and antitumor evaluation of phenyl N-mustard-quinazoline conjugates” (Bioorg Med Chem, 2011):
pIC50: −log10 of the molar value. Active and inactive are the calls of the source. The calls are words filed in the database; no cut-off is given here.

How the values were obtained:
PC-3 [1] = experiment: Anticancer activity against human PC3 cells xenografted in athymic nude Swiss mouse assessed as tumor growth inhibition at 55 mg/kg, iv every two days for six times relative to control; format: functional; parameters: scale not given: the % may be the effect or the level left
CCRF-CEM [2] = experiment: Cytotoxicity against human CCRF-CEM cells after 72 hrs by XTT assay; format: functional, cell-based
How it was run: (§1)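 CCRF-CEM and its Taxol- and vinblastine-resistant sublines were incubated 72 h, then given phenazine methosulfate-XTT for 6 h at 37 °C. Absorbance was read at 450 and 630 nm. IC50 came from median-effect analysis of dose-effect data at six or seven concentrations.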

Mus musculus [3] = experiment: Toxicity in human PC3 cells xenografted athymic nude Swiss mouse assessed as mouse mortality at 55 mg/kg, iv every two days for six times; format: organism-based, PC-3; parameters: dose 55 mg/kg, route intravenous; conditions: in vivo
CCRF-CEM [4] = experiment: Cytotoxicity against human taxol-resistant CCRF-CEM cells after 72 hrs by XTT assay; format: functional, cell-based; how it was run: as §1
[5] = Cytotoxicity against human H1299 cells after 72 hrs by Alamar blue assay; format: functional, cell-based; conditions: NCI-H1299, 72 h
How it was run: (§2)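 H1299 and PC3 cells were exposed 72 h, then given Alamar blue for 6 h at 37 °C. Absorbance was read at 570 and 600 nm. IC50 came from median-effect analysis of dose-effect data at six or seven concentrations.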

MX1 [6] = experiment: Cytotoxicity against human MX1 cells after 72 hrs by SRB assay; format: functional, cell-based; conditions: MX1, 72 h
How it was run: (§3)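 MX-1 and HCT-116 solid tumor cells were exposed 72 h, with growth read by SRB staining on a microplate spectrophotometer. IC50 came from median-effect analysis of dose-effect data at six or seven concentrations.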

Mus musculus [7] = experiment: Toxicity in human MX1 cells xenografted athymic nude Swiss mouse assessed as body weight loss at 30 mg/kg, iv every two days for three times followed by 40 mg/kg, iv every two days for 5 times relative to control; format: organism-based; conditions: in vivo
CCRF-CEM [8] = experiment: Cytotoxicity against human vinblastine-resistant CCRF-CEM cells after 72 hrs by XTT assay; format: functional, cell-based; how it was run: as §1
Mus musculus [9] = experiment: Toxicity in human PC3 cells xenografted athymic nude Swiss mouse assessed as body weight loss at 55 mg/kg, iv every two days for six times relative to control; format: organism-based, PC-3; parameters: dose 55 mg/kg, route intravenous; conditions: in vivo
HCT-116 = experiment: Cytotoxicity against human HCT116 cells after 72 hrs by SRB assay; format: functional, cell-based; conditions: HCT-116, 72 h; how it was run: as §3
MX1 [10] = experiment: Antitumor activity against human MX1 cells xenografted in athymic nude Swiss mouse assessed as tumor growth inhibition at 30 mg/kg, iv every two days for three times followed by 40 mg/kg, iv every two days for 5 times relative to control; format: functional; parameters: scale not given: the % may be the effect or the level left
Mus musculus [11] = experiment: Toxicity in human MX1 cells xenografted athymic nude Swiss mouse assessed as mouse mortality at 30 mg/kg, iv every two days for three times followed by 40 mg/kg, iv every two days for 5 times; format: organism-based; conditions: in vivo
CCRF-CEM [12] = experiment: Ratio of IC50 for human vinblastine-resistant CCRF-CEM cells to IC50 for human CCRF-CEM cells; format: functional
CCRF-CEM [13] = experiment: Ratio of IC50 for human taxol-resistant CCRF-CEM cells to IC50 for human CCRF-CEM cells; format: functional
Nucleic Acid = experiment: Induction of pEGFP-N1 plasmid DNA interstrand cross-linking at 1 to 20 uM by alkaline agarose gel shift assay; format: nucleic-acid assay
How it was run: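 pEGFP-N1 plasmid DNA (1500 ng) was incubated with compound (1, 10, 20 μM) in 3 mM NaCl/1 mM sodium phosphate pH 7.4/1 mM EDTA for 2 h at 37 °C. It was then BamHI-linearized, ethanol-precipitated and denatured in 0.5 N NaOH-10 mM EDTA. Samples were run on a 0.8% alkaline agarose gel at 4 °C, 18 V for 22 h, stained with ethidium bromide.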

PC-3 [14] = experiment: Cytotoxicity against human PC3 cells after 72 hrs by Alamar blue assay; format: functional, cell-based; conditions: PC-3, 72 h; how it was run: as §2
Mus musculus [15] = experiment: Toxicity in human MX1 cells xenografted athymic nude Swiss mouse assessed as body weight loss at 50 and 60 mg/kg, iv every two days for three times followed by 70 mg/kg, iv every two days for two times relative to control; format: organism-based; conditions: in vivo
Mus musculus [16] = experiment: Toxicity in human MX1 cells xenografted athymic nude Swiss mouse assessed as mouse mortality at 50 and 60 mg/kg, iv every two days for three times followed by 70 mg/kg, iv every two days for two times; format: organism-based; conditions: in vivo
MX1 [17] = experiment: Antitumor activity against human MX1 cells xenografted in athymic nude Swiss mouse assessed as tumor growth inhibition at 50 and 60 mg/kg, iv every two days for three times followed by 70 mg/kg, iv every two days for two times relative to control; format: functional; parameters: scale not given: the % may be the effect or the level left

| Structure (SMILES) | Activity (PC-3 [1]) [%] | pIC50 (CCRF-CEM [2]) | Activity (Mus musculus [3]) | pIC50 (CCRF-CEM [4]) | pIC50 [5] | pIC50 (MX1 [6]) | Activity (Mus musculus [7]) [%] | pIC50 (CCRF-CEM [8]) | Activity (Mus musculus [9]) [%] | pIC50 (HCT-116) | Activity (MX1 [10]) [%] | Activity (Mus musculus [11]) | Ratio IC50 (CCRF-CEM [12]) | Ratio IC50 (CCRF-CEM [13]) | Activity (Nucleic Acid) | pIC50 (PC-3 [14]) | Activity (Mus musculus [15]) [%] | Activity (Mus musculus [16]) | Activity (MX1 [17]) [%] |
| --- | --- | --- | --- | --- | --- | --- | --- | --- | --- | --- | --- | --- | --- | --- | --- | --- | --- | --- | --- |
| O=C(Nc1ccc(N(CCCl)CCCl)cc1)Nc1ccc2ncnc(Nc3cccc(Cl)c3F)c2c1 | 69 | 6.12 | Non-toxic | 5.81 | 5.26 | 5.34 | 6 | 5.98 | 6 | 5.42 | 52 | Non-toxic | 1.39 | 2.07 | Active | 5.20 | – | – | – |
| O=C(Nc1ccc(N(CCCl)CCCl)cc1)Nc1ccc2ncnc(Nc3ccc(F)c(Cl)c3)c2c1 | – | 6.00 | – | 5.94 | – | 5.27 | – | 5.94 | – | 5.47 | – | – | 1.14 | 1.16 | – | – | 5 | Non-toxic | 72 |
